Measurements pooled from the literature.
Lines come from different studies, so protocols differ.
TACR2: Substance-K receptor (TACR2, Homo sapiens, UniProt P21452)
Dipeptidyl peptidase 8: Dipeptidyl peptidase 8 (Homo sapiens, UniProt Q6V1X1)
USP8: Ubiquitin carboxyl-terminal hydrolase 8 (USP8, Homo sapiens, UniProt P40818)

CCN(CC)CCCC[C@H](NC(=O)[C@H](CC(C)C)NC(=O)[C@H](C)NC(=O)[C@H](Cc1ccccc1)NC(=O)c1ccc(C(C)(C)C)cc1)C(=O)N[C@@H](CO)C(=O)OC
inhibition (TACR2; ligand displacement, radioligand; 10 µM): 75%

Cn1cc(-c2cccc(N3CCc4c(sc5c4CC(C)(C)C5)C3=O)c2CO)cc(Nc2ccncn2)c1=O
inhibition (Protein kinase C alpha type (PRKCA, Homo sapiens, UniProt P17252); enzyme activity, inhibitor; 1 µM): 5%

C[C@H](C(=O)N[C@H]1COc2ccccc2[C@@H]1S(C)(=O)=O)c1ccc(F)cc1
inhibition (TACR2; cell-free assay; 10 µM): -21%

O=C(CCCCCCC(=O)Nc1ccccc1)NO
inhibition (Histone deacetylase 1 (HDAC1, Homo sapiens, UniProt Q13547); enzyme activity, inhibitor; 0.1 µM): 66.3%

c1ccc(C(NCCNC(c2ccccc2)c2ccccc2)c2ccccc2)cc1
inhibition (TACR2; cell-free assay; 10 µM): 40%

N=C(N)c1ccc2cc(OC(=O)c3ccc(N=C(N)N)cc3)ccc2c1
inhibition (Dipeptidyl peptidase 8; enzyme activity, inhibitor; 10 µM): 8%

C#Cc1n[nH]c2c(-c3cn([C@@H](C)c4ccccc4)c(=O)[nH]c3=O)cc(F)cc12
inhibition (Tyrosine-protein kinase Yes (YES1, Homo sapiens, UniProt P07947); enzyme activity, inhibitor; 0.1 µM): -3.5%

CCOC(=O)c1ccc(OC(=O)CCCCCNC(=N)N)cc1
inhibition (USP8; enzyme activity, inhibitor; 10 µM): 0%

CN(CCN1CCC(OC(=O)Nc2ccccc2-c2ccccc2)CC1)C(=O)c1ccc(CN2CCC(C(N)=O)CC2)cc1
inhibition (TACR2; ligand displacement, radioligand; 1 µM): 1%

O=c1ccc2ccc3occc3c2o1
inhibition (Histone deacetylase 8 (HDAC8, Homo sapiens, UniProt Q9BY41); enzyme activity, inhibitor; 10 µM): 33.9%

CN(C)C(=O)COC(=O)Cc1ccc(OC(=O)c2ccc(NC(=N)N)cc2)cc1
inhibition (USP8; enzyme activity, inhibitor; 10 µM): 0%

COc1cc(Nc2ncc(F)c(Nc3ccc4c(n3)NC(=O)C(C)(C)O4)n2)cc(OC)c1OC
inhibition (Cyclin-dependent kinase 11B (CDK11B, Homo sapiens, UniProt P21127); binding, competition with immobilised ligand; 10 µM): 0%

Cn1cc(-c2cc(F)cc(N3CCn4c(cc5c4CCCC5)C3=O)c2CO)cc(Nc2ccc(N3CCN(C4COC4)CC3)cn2)c1=O
inhibition (Testis-specific serine/threonine-protein kinase 2 (TSSK2, Homo sapiens, UniProt Q96PF2); enzyme activity, inhibitor; 0.1 µM): 17%

N#Cc1ccc(NCCNCC(=O)N2N=CCC2C#N)nc1 (stereo not drawn)
inhibition (Dipeptidyl peptidase 8; enzyme activity, inhibitor; 1 µM): 0%

C#Cc1n[nH]c2c(-c3cn(C(C)c4ccccn4)c(=O)[nH]c3=O)cc(F)cc12 (stereo not drawn)
inhibition (Glycogen synthase kinase-3 alpha (GSK3A, Homo sapiens, UniProt P49840); enzyme activity, inhibitor; 1 µM): 4.6%
